ChEMBL document CHEMBL4732211, “Multifunctional agents based on benzoxazolone as promising therapeutic drugs for diabetic nephropathy” (Eur J Med Chem, 2021)
Activity calls are given as the source filed them. The calls are words filed in the database; no cut-off is given here.

Assays:
[1] = target: Aldo-keto reductase family 1 member A1 (Rattus norvegicus, UniProt P51635); assay: Inhibition of Wistar rat kidney ALR1 assessed as reduction in NADPH oxidation using sodium D-glucuronate and NADPH as substrate preincubated for 10 mins followed by substrate addition and measured for 4 mins by spectrophotometric analysis; type: tissue-based
Aldo-keto reductase family 1 member A1, sequence (P51635 whole entry, looked up): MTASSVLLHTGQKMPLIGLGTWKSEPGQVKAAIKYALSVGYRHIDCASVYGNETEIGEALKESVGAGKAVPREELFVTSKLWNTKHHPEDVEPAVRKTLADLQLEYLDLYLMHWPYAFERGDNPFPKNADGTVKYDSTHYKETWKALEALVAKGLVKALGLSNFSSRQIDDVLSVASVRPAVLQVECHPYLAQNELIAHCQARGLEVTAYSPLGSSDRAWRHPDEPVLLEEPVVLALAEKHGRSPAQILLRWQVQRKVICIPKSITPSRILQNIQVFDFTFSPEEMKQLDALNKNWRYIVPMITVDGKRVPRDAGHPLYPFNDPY

[2] = organism: Rattus norvegicus; assay: Selectivity index, ratio of IC50 for Wistar rat kidney ALR1 to IC50 for Wistar rat lens ALR2
Procedure, shortened: (§1)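 Aldose reductases (ALR2, ALR1) prepared from Wistar rats (200-250 g). NADPH loss followed at 340 nm for 4 min after substrate start, following 10 min preincubation. ALR2: pH 6.2 phosphate, 30 °C, NADPH 0.10 mM, D,L-glyceraldehyde 10 mM. ALR1: pH 7.2, 37 °C, NADPH 0.12 mM, D-glucuronate 20 mM. 0.5% DMSO; non-enzymatic rate subtracted. IC50 from log dose-response with ≥3 concentrations (20-80% inhibition), triplicate.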

[3] = target: Aldo-keto reductase family 1 member B1 (Rattus norvegicus) (UniProt P07943); assay: Potency index, ratio of IC50 of epalrestat to IC50 of compound for inhibition of Wistar rat lens ALR2 using D,L-glyceraldehyde and NADPH as substrate preincubated for 10 mins followed by substrate addition and measured for 4 mins by spectrophotometric analysis; type: tissue-based; settings: time 14.0 min; procedure, shortened: as §1
[4] = Antioxidant activity assessed as DPPH radical scavenging activity at 10 uM after 30 mins by spectrophotometric analysis; type: functional
Procedure, shortened: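 DPPH in methanol (1 mL, 0.025 mg/mL) plus methanol 1.9 mL and compound in methanol, final 100, 50 and 10 µM; absorbance at 517 nm. Scavenging % = 1 − (A_sample − A_blank)/A_control, where the blank is compound without DPPH. Trolox reference.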

[5] = system: Brain; assay: Antioxidant activity in rat brain assessed as inhibition of lipid peroxidation at 50 to 100 uM by TBARS assay; type: functional, tissue-based; settings: dose 50-100 µM
Procedure, shortened: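 Rat brain freshly homogenized in ice-cold saline and centrifuged; supernatant protein measured by Coomassie. Hydroxyl radical-driven lipid peroxidation read as MDA/TBARS with a commercial kit.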

[6] = Inhibition of polyol pathway in STZ-induced Kunming mouse model of diabetes assessed as decrease in sorbitol level in kidney cortex at 80 mg/kg, po administered daily via gavage for 8 weeks and measured at 6 hrs post-final drug dose by fluorospectrophotometric analysis; type: functional; settings: 1344 h
[7] = Inhibition of polyol pathway in STZ-induced Kunming mouse model of diabetes assessed as decrease in sorbitol level in kidney cortex at 160 mg/kg, po administered daily via gavage for 8 weeks and measured at 6 hrs post-final drug dose by fluorospectrophotometric analysis; type: functional; settings: 1344 h
[8] = Inhibition of polyol pathway in STZ-induced Kunming mouse model of diabetes assessed as decrease in sorbitol level in kidney cortex at 80 mg/kg, po administered QD via gavage for 4 weeks and measured at 6 hrs post-final drug dose by fluorospectrophotometric analysis; type: functional; settings: 672 h
[9] = system: Mus musculus; assay: Antioxidant activity in STZ-induced diabetic Kunming mouse assessed as reduction in liver MDA level at 80 mg/kg, po administered daily via gavage for 8 weeks and measured at 6 hrs post-final drug dose relative to STZ-treated group; type: functional; settings: 1344 h
[10] = system: Mus musculus; assay: Antioxidant activity in STZ-induced diabetic Kunming mouse assessed as reduction in liver MDA level at 160 mg/kg, po administered daily via gavage for 8 weeks and measured at 6 hrs post-final drug dose relative to STZ-treated group; type: functional; settings: 1344 h
[11] = system: Mus musculus; assay: Antioxidant activity in STZ-induced diabetic Kunming mouse assessed as reduction in liver MDA level at 80 mg/kg, po administered QD via gavage for 4 weeks and measured at 6 hrs post-final drug dose relative to STZ-treated group; type: functional; settings: 672 h
[12] = system: Mus musculus; assay: Antioxidant activity in STZ-induced diabetic Kunming mouse assessed as reduction in liver MDA level at 80 mg/kg, po administered daily via gavage for 8 weeks and measured at 6 hrs post-final drug dose relative to normal group; type: functional; settings: 1344 h
[13] = system: Mus musculus; assay: Antioxidant activity in STZ-induced diabetic Kunming mouse assessed as rise in liver MDA level at 80 mg/kg, po administered QD via gavage for 4 weeks and measured at 6 hrs post-final drug dose relative to normal group; type: functional
[14] = system: Mus musculus; assay: Antioxidant activity in STZ-induced diabetic Kunming mouse assessed as increase in GSH level in kidney at 80 mg/kg, po administered daily via gavage for 8 weeks and measured at 6 hrs post-final drug dose by microplate reader analysis; type: functional
[15] = system: Mus musculus; assay: Antioxidant activity in STZ-induced diabetic Kunming mouse assessed as increase in GSH level in kidney at 160 mg/kg, po administered daily via gavage for 8 weeks and measured at 6 hrs post-final drug dose by microplate reader analysis; type: functional
[16] = system: Mus musculus; assay: Antioxidant activity in STZ-induced diabetic Kunming mouse assessed as increase in GSH level in kidney at 80 mg/kg, po administered QD via gavage for 4 weeks and measured at 6 hrs post-final drug dose by microplate reader analysis; type: functional
[17] = system: Mus musculus; assay: Antidiabetic activity in STZ-induced Kunming mouse model of diabetes assessed as reduction in blood glucose level at 80 mg/kg, po administered daily via gavage for 8 weeks and measured at week 2; type: functional; settings: 336 h, time 2 weeks
[18] = system: Mus musculus; assay: Reno-protective activity in STZ-induced Kunming mouse model of diabetes assessed as urinary total protein excretion at 160 mg/kg, po administered daily via gavage for 8 weeks and measured at week 4 relative to control; type: functional; settings: time 4 weeks
[19] = system: Mus musculus; assay: Reno-protective activity in STZ-induced Kunming mouse model of diabetes assessed as urinary total protein excretion at 80 mg/kg, po administered daily via gavage for 8 weeks and measured at week 4 relative to control; type: functional; settings: time 4 weeks
[20] = system: Mus musculus; assay: Reno-protective activity in STZ-induced Kunming mouse model of diabetes assessed as reduction in albumin to creatinine ratio at 80 mg/kg, po administered QD via gavage for 4 weeks; type: functional; settings: 672 h
[21] = system: Mus musculus; assay: Reno-protective activity in STZ-induced Kunming mouse model of diabetes assessed as reduction in kidney lesions and appearance of normal structure at 80 to 160 mg/kg, po administered daily via gavage for 8 weeks by H and E staining based histological analysis; type: functional, organism-based; settings: dose 80-160 mg/kg
[22] = system: Mus musculus; assay: Reno-protective activity in STZ-induced Kunming mouse model of diabetes assessed as glomerular atrophy and inflammatory cell infiltration at 160 mg/kg, po administered daily via gavage for 8 weeks by H and E staining based histological analysis; type: functional, organism-based
[23] = system: Mus musculus; assay: Reno-protective activity in STZ-induced Kunming mouse model of diabetes assessed as normal kidney structure at 80 mg/kg, po administered QD via gavage for 4 weeks by H and E staining based histological analysis; type: functional, organism-based
[24] = system: Mus musculus; assay: Antidiabetic activity in STZ-induced Kunming mouse model of diabetes assessed as reduction in blood glucose level at 80 to 160 mg/kg, po administered daily via gavage for 8 weeks and measured at 2 to 5 hrs post-last drug dose; type: functional, organism-based; settings: dose 80-160 mg/kg
[25] = system: HEK-293T; assay: Cytotoxicity against human HEK293T cells at 25 to 200 uM measured after 24 hrs by MTT assay; type: cell-based; settings: dose 25-200 µM
Procedure, shortened: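 293T cells seeded at 1×10^5/well and exposed to 25, 50, 100 and 200 for 24 h at 37 °C; viability by MTT kit.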

[26] = system: Mus musculus; assay: Antidiabetic activity in STZ-induced Kunming mouse model of diabetes assessed as improvement in glucose tolerance at 80 mg/kg, po QD administered via gavage and measured for 120 mins by intraperitoneal GTT

## COc1cc(/C=C/c2cccc3c2oc(=O)n3CC(=O)O)ccc1O
[1]
  IC50: 4.9 µM
[2]
  Ratio IC50: 710
[3]
  Ratio IC50: 15
[4]
  Activity: 22.7%
[5]
  Activity: Active
[6]
  inhibition in vivo at 80 mg/kg: 19%
[7]
  inhibition in vivo at 160 mg/kg: 18%
[8]
  inhibition in vivo at 80 mg/kg: 24%
[9]
  inhibition in vivo at 80 mg/kg: 67%
[10]
  inhibition in vivo at 160 mg/kg: 45%
[11]
  inhibition in vivo at 80 mg/kg: 54%
[12]
  inhibition in vivo at 80 mg/kg: 16%
[13]
  Activity: 15%
[14]
  Activity: 170%
[15]
  Activity: 210%
[16]
  Activity: 150%
[17]
  inhibition in vivo at 80 mg/kg: 18%
[18]
  Activity: 93%
[19]
  Activity: 78%
[20]
  inhibition in vivo at 80 mg/kg: 57%
[21]
  Activity: Active
[22]
  Activity: inactive
[23]
  Activity: Active
[24]
  Activity: Active
[25]
  Activity: Non-Toxic
[26]
  Activity: Active
